# Test results taken from ChEMBL document CHEMBL3414420, “Synthesis of xanthohumol analogues and discovery of potent thioredoxin reductase inhibitor as potential anticancer agent” (J Med Chem, 2015).
# Activity calls are given as the source filed them. The rule behind the calls is not given here.
# What was measured:
# HepG2 = assay: Cytotoxicity against human HepG2 cells assessed as inhibition of cell proliferation after 72 hrs by MTT assay; format: functional, cell-based; conditions: HepG2, 72 h
# Method in brief: (§1)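 Cells, 5×10^3 per well, exposed in triplicate at 37 °C; DMSO-only wells as controls (0.1% v/v DMSO in all cell work). After 68 h, MTT (5 mg/mL stock) was added for a further 4 h. Overnight solubilisation at 37 °C in 10% SDS/5% isobutanol/0.1% HCl, then A570 read.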
# A549 = assay: Cytotoxicity against human A549 cells assessed as inhibition of cell proliferation after 72 hrs by MTT assay; format: functional, cell-based; conditions: A549, 72 h; method in brief: as §1
# HeLa = assay: Cytotoxicity against human HeLa cells assessed as inhibition of cell proliferation after 72 hrs by MTT assay; format: functional, cell-based; method in brief: as §1
# [1] = target: Thioredoxin reductase 1 (Rattus norvegicus) (UniProt O89049); assay: In vitro inhibition of NADPH-reduced TrxR (unknown origin) after 2 hrs incubation by microplate reader
# [2] = Cytotoxicity against human HL60 cells assessed as inhibition of cell proliferation after 72 hrs by MTT assay; format: functional, cell-based; conditions: HL-60, 72 h; method in brief: as §1
# [3] = Cytotoxicity against human […] cells assessed as inhibition of cell proliferation after 72 hrs by MTT assay; format: functional, cell-based; method in brief: as §1
# Thioredoxin reductase [4] = target: T1, Thioredoxin reductase (Homo sapiens, UniProt Q16881+Q9NNW7+Q86VQ6); assay: Inhibition of TrxR in human HeLa cells by Trx-mediated insulin reduction assay
# [5] = In vitro inhibition of TrxR U498C mutant (unknown origin) up to 40 uM after 2 hrs incubation by microplate reader
# Thioredoxin reductase [6] = target: T1, Thioredoxin reductase; assay: Inhibition of TrxR in human HeLa cells after 48 hrs by TRFS-green based fluorescence microscopy; format: cell-based
# Method in brief: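 Live HeLa cells exposed to compound for 44 h, then to TRFS-green (10 μM) for a further 4 h. Green fluorescence, which tracks cellular TrxR activity, imaged alongside phase contrast.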
# Thioredoxin reductase [7] = target: T1, Thioredoxin reductase; assay: Inhibition of TrxR in human HeLa cells after 48 hrs by end point reduction assay; format: cell-based
# Method in brief: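 HeLa cells treated 48 h, lysed in RIPA buffer and protein measured by Bradford. Lysate (20 μg) incubated 30 min at 37 °C with 0.3 mM insulin, 660 μM NADPH and 15 μM E. coli Trx (pH 7.6). Stopped with DTNB in 6 M guanidine-HCl; A412 minus Trx-free blank, as % of DMSO control.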
# Sequence of Thioredoxin reductase 1 (Rattus norvegicus) (O89049 whole entry, looked up): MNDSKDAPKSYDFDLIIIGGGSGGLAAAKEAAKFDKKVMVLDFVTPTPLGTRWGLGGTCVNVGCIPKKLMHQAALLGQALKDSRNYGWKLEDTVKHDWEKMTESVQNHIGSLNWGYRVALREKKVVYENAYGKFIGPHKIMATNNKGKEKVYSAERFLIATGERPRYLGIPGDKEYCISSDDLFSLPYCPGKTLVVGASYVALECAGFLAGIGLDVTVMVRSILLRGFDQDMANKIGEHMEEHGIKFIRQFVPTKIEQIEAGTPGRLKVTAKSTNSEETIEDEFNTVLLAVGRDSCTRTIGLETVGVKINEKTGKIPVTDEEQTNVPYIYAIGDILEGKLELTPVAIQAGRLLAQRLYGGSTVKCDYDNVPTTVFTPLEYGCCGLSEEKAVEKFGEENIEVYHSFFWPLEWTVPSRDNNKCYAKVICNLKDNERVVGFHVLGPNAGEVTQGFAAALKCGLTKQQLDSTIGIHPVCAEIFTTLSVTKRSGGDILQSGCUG
SMILES,IC50 (HepG2),IC50 (A549),IC50 (HeLa),further results
COc1cc(O)c(CC=C(C)C)c(O)c1C(=O)/C=C/c1ccc([N+](=O)[O-])cc1,12.4 µM,31.2 µM,29.7 µM,–
COc1cc(/C=C/C(=O)c2c(O)cc(O)cc2OC)ccc1O,> 50 µM,> 50 µM,> 50 µM,–
COc1cc(O)c(CC=C(C)C)c(O)c1C(=O)/C=C/c1ccc(Cl)cc1,10.1 µM,11.8 µM,16.5 µM,–
COc1cc(OC)c(C(=O)/C=C/c2ccc(C)cc2)c(OC)c1,18.4 µM,15 µM,17 µM,–
COc1cc(/C=C/C(=O)c2c(O)cc(O)cc2OC)cc(OC)c1OC,20.4 µM,28.4 µM,18.9 µM,–
COc1ccc(/C=C/C(=O)c2c(O)cc(O)cc2OC)cc1OC,18.5 µM,> 50 µM,49.5 µM,–
COc1cc(O)cc(O)c1C(=O)/C=C/c1ccc(C(F)(F)F)cc1,14.1 µM,15.4 µM,9.5 µM,–
COc1ccc(/C=C/C(=O)c2c(O)cc(O)cc2OC)cc1,18.1 µM,> 50 µM,47.7 µM,–
COc1ccc(/C=C/C(=O)c2c(OC)cc(O)c(CC=C(C)C)c2O)c(OC)c1OC,14.8 µM,18 µM,> 50 µM,–
COc1cc(/C=C/C(=O)c2c(O)cc(O)cc2OC)cc(OC)c1,17.6 µM,34 µM,13.3 µM,–
COc1cc(OC)c(C(=O)/C=C/c2ccc(Cl)cc2)c(OC)c1,–,–,–,inhibition [1]: Active
COc1ccc(/C=C/C(=O)c2c(OC)cc(O)c(CC=C(C)C)c2O)cc1,32.4 µM,38 µM,> 50 µM,–
COc1cc(OC)c(C(=O)/C=C/c2ccc(C(F)(F)F)cc2)c(OC)c1,9.7 µM,14.2 µM,5.1 µM,IC50 [2]: 6.5 µM; inhibition [1]: Active; IC50 [3]: 15.7 µM
COc1cc(OC)c(OC)cc1/C=C/C(=O)c1c(OC)cc(O)c(CC=C(C)C)c1O,> 50 µM,14.4 µM,> 50 µM,–
COc1cc(/C=C/C(=O)c2c(OC)cc(OC)cc2OC)cc(OC)c1,9 µM,10.1 µM,9.2 µM,–
COc1cc(O)c(CC=C(C)C)c(O)c1C(=O)/C=C/c1cccc([N+](=O)[O-])c1,16.6 µM,15 µM,16.5 µM,–
COc1cc(/C=C/C(=O)c2c(OC)cc(O)c(CC=C(C)C)c2O)ccc1O,21.7 µM,11.8 µM,33.8 µM,–
COc1cc(OC)c(C(=O)/C=C/c2cc(OC)c(OC)c(OC)c2)c(OC)c1,16.5 µM,22.3 µM,9.9 µM,–
COc1cc(OC)c(C(=O)/C=C/c2ccc(O)c(O)c2)c(OC)c1,27.5 µM,8.2 µM,15.8 µM,–
COc1cc(OC)c(C(=O)/C=C/c2cc(OC)c(OC)cc2OC)c(OC)c1,23.8 µM,45.1 µM,40.5 µM,–
COc1cc(O)cc(O)c1C(=O)/C=C/c1ccc([N+](=O)[O-])cc1,41 µM,> 50 µM,> 50 µM,–

SMILES,IC50 (HepG2),IC50 (A549),IC50 (HeLa),further results
COc1ccc(/C=C/C(=O)c2c(OC)cc(O)c(CC=C(C)C)c2O)cc1OC,13.8 µM,15.7 µM,27.7 µM,–
COc1cc(O)cc(O)c1C(=O)/C=C/c1ccc(Cl)cc1,12.2 µM,18.2 µM,17 µM,–
COc1cc(O)c(CC=C(C)C)c(O)c1C(=O)/C=C/c1ccc(O)cc1 [XANTHOHUMOL],35 µM,30.5 µM,40.4 µM,IC50 (Thioredoxin reductase [4]): > 40 µM
COc1cc(OC)c(C(=O)/C=C/c2ccc(O)cc2)c(OC)c1,37 µM,49.4 µM,40.6 µM,–
COc1cc(OC)c(OC)cc1/C=C/C(=O)c1c(O)cc(O)cc1OC,18.7 µM,34.2 µM,37.8 µM,–
COc1cc(OC)c(C(=O)/C=C/c2ccc(N)cc2)c(OC)c1,45.2 µM,> 50 µM,> 50 µM,–
COc1cc(OC)c(C(=O)/C=C/c2ccc(OC)c(OC)c2)c(OC)c1,11.6 µM,39.1 µM,18.1 µM,–
COc1cc(O)cc(O)c1C(=O)/C=C/c1ccc(O)cc1 [HELICHRYSETIN],40.2 µM,> 50 µM,48.1 µM,–
COc1cc(O)c(CC=C(C)C)c(O)c1C(=O)/C=C/c1ccc(O)c(O)c1,15.2 µM,16.1 µM,38.1 µM,–
COc1cc(O)cc(O)c1C(=O)/C=C/c1ccc(O)c(O)c1,28.7 µM,11.8 µM,21.3 µM,–
COc1cc(OC)c(C(=O)/C=C/c2cccc([N+](=O)[O-])c2)c(OC)c1,–,–,–,IC50 (Thioredoxin reductase [4]): 3.5 µM; inhibition [5]: inactive; inhibition (Thioredoxin reductase [6]): Dose-dependent effect; IC50 [1]: 12.8 µM; inhibition (Thioredoxin reductase [7]): Dose-dependent effect
COc1ccccc1/C=C/C(=O)c1c(O)cc(O)cc1OC,15.3 µM,47.7 µM,43.6 µM,–
COc1cc(OC)c(C(=O)/C=C/c2ccc(O)c(OC)c2)c(OC)c1,17 µM,43.8 µM,44.9 µM,–
COc1cc(O)c(CC=C(C)C)c(O)c1C(=O)/C=C/c1ccc(C(F)(F)F)cc1,6.5 µM,11.1 µM,6.8 µM,IC50 [2]: 5.3 µM; inhibition [1]: Active; IC50 [3]: 10.7 µM
COc1cc(O)cc(O)c1C(=O)/C=C/c1cccc([N+](=O)[O-])c1,16.3 µM,36.8 µM,15.5 µM,IC50 [2]: 5.9 µM; inhibition [1]: Active; IC50 [3]: 20.1 µM
COc1cc(O)cc(O)c1C(=O)/C=C/c1ccc(C)cc1,> 50 µM,> 50 µM,> 50 µM,–
COc1ccccc1/C=C/C(=O)c1c(OC)cc(O)c(CC=C(C)C)c1O,14.6 µM,12.5 µM,19.7 µM,–
COc1cc(OC)c(C(=O)/C=C/c2ccc(OC)c(OC)c2OC)c(OC)c1,> 50 µM,44.3 µM,> 50 µM,–
COc1cc(OC)c(C(=O)/C=C/c2ccccc2OC)c(OC)c1,16.3 µM,19.8 µM,19.6 µM,–
COc1cc(/C=C/C(=O)c2c(OC)cc(O)c(CC=C(C)C)c2O)cc(OC)c1OC,> 50 µM,> 50 µM,> 50 µM,–
